Experimental data: ChEMBL document CHEMBL1124914, “Novel inhibitors of human renin. Cyclic peptides based on the tetrapeptide sequence Glu-D-Phe-Lys-D-Trp” (J Med Chem, 1990)
The source made the active and inactive calls. No cut-off for these calls is given here.

Tests used:
[1] = molecular target: T1, Renin (Homo sapiens) (UniProt P00797); assay: Tested for inhibition against human renin at a concentration of 100 uM
T1 sequence (whole entry): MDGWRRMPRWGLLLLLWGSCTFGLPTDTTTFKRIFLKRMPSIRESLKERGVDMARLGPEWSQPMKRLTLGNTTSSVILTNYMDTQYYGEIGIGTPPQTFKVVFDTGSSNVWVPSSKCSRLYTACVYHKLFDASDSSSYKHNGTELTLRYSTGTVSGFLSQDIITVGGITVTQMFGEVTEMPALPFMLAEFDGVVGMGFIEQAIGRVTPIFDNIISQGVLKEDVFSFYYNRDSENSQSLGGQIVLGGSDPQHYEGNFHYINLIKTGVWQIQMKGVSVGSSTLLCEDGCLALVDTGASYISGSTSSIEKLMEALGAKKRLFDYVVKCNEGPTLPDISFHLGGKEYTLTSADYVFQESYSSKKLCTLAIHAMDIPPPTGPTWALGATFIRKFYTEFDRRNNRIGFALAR
Summary of the method: (§1)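 Partially purified human renal renin with human angiotensinogen partially purified from volunteer plasma (ammonium sulfate fractionation, DEAE-Sephacel). Final mix: 50 mM phosphate pH 7.0, 3 mM EDTA, 3 mM 8-hydroxyquinoline, 0.5 mM PMSF, 0.1% azide, 0.1% BSA, 1% DMSO. […] Incubation 120 min at 30 °C, stopped on ice. Angiotensin I measured by radioimmunoassay; percent inhibition of vehicle control rate.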

[2] = molecular target: T2, Renin (Homo sapiens, UniProt P00797); assay: Inhibitory activity against human renin
T2 sequence (P00797 whole entry): T1 sequence (whole entry)
Summary of the method: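 Partially purified human renal renin with human angiotensinogen partially purified from volunteer plasma (ammonium sulfate fractionation, DEAE-Sephacel). Final mix: 50 mM phosphate pH 7.0, 3 mM EDTA, 3 mM 8-hydroxyquinoline, 0.5 mM PMSF, 0.1% azide, 0.1% BSA, 1% DMSO. Incubation 120 min at 30 °C, stopped on ice. Angiotensin I measured by radioimmunoassay; percent inhibition of vehicle control rate.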

[3] = molecular target: Renin (Sus scrofa); assay: Inhibitory activity against porcine renin
[4] = molecular target: T1, Renin (Homo sapiens); assay: Ratio of inhibitory activity of porcine renin to that of human renin; conditions: Sus scrofa
[5] = molecular target: T1, Renin (Homo sapiens); assay: Tested for inhibition against human renin at a concentration of 1 uM; summary of the method: as §1
[6] = molecular target: T1, Renin (Homo sapiens); assay: Tested for inhibition against human renin at a concentration of 100 uM; Inactive; summary of the method: as §1
[7] = molecular target: T1, Renin (Homo sapiens); assay: Tested for inhibition against human renin at a concentration of 10 uM; summary of the method: as §1

Row | SMILES | inhibition [1] | IC50 [2] | also measured
1 | CC(=O)NCSC[C@@H]1NC(=O)[C@@H](CC(C)C)NC(=O)C(Cc2c[nH]c3ccccc23)NC(=O)[C@@H](CSCNC(C)=O)NC(=O)[C@H](Cc2ccccc2)NC1=O (stereo in doubt) | 56% |  | 
2 | CCNC(=O)[C@H](CC(C)C)NC(=O)C(Cc1c[nH]c2ccccc12)NC(=O)[C@H](CCCCN)N1C(=O)CC[C@@H](NC(=O)OCc2ccccc2)C(=O)N[C@H](Cc2ccccc2)C1=O (stereo in doubt) |  | 850 nM | 
3 | CC(C)CCNC(=O)C(Cc1c[nH]c2ccccc12)NC(=O)[C@H](CCCCN)N1C(=O)CC[C@@H](NCC(C)(C)C)C(=O)N[C@H](Cc2ccccc2)C1=O (stereo in doubt) |  | 63 nM | IC50 [3]: 7100 nM; Ratio [4]: 113
4 | CC(C)CCNC(=O)C(Cc1c[nH]c2ccccc12)NC(=O)[C@H](CCCCN)N1C(=O)CC[C@@H](NC(C)C)C(=O)N[C@H](Cc2ccccc2)C1=O (stereo in doubt) | 93% |  | inhibition [5]: 30%
5 | CC(C)CCNC(=O)C(Cc1c[nH]c2ccccc12)NC(=O)[C@H](CCCCN)N1C(=O)CC[C@@H](N)C(=O)N[C@H](Cc2ccccc2)C1=O (stereo in doubt) |  | 710 nM | IC50 [3]: 46000 nM; Ratio [4]: 64.7
6 | COC(=O)[C@@H](NC(=O)C(Cc1c[nH]c2ccccc12)NC(=O)[C@H](CCCCN)N1C(=O)CC[C@@H](NC(=O)OCc2ccccc2)C(=O)N[C@H](Cc2ccccc2)C1=O)C1CCCCC1 (stereo in doubt) | 67% |  | 
7 | CC(=O)NCSC[C@H]1NC(=O)[C@H](Cc2ccccc2)NC(=O)CNC(=O)[C@@H](CC(C)C)NC(=O)C(Cc2c[nH]c3ccccc23)NC1=O (stereo in doubt) |  |  | inhibition [6]: inactive
8 | CCC(C)CN[C@@H]1CCC(=O)N([C@@H](CCCCN)C(=O)NC(Cc2c[nH]c3ccccc23)C(=O)NCCC(C)C)C(=O)[C@@H](Cc2ccccc2)NC1=O (stereo in doubt) |  | 130 nM | 
9 | COC(=O)[C@@H]1CCCN1C(=O)[C@H](CC(C)C)NC(=O)C(Cc1c[nH]c2ccccc12)NC(=O)[C@H](CCCCN)N1C(=O)CC[C@@H](NC(=O)OCc2ccccc2)C(=O)N[C@H](Cc2ccccc2)C1=O (stereo in doubt) |  |  | inhibition [7]: 76%
10 | COC(=O)[C@H](CC(C)C)NC(=O)C(Cc1c[nH]c2ccccc12)NC(=O)[C@@H](CCCN)N1C(=O)C[C@H](NC(=O)OCc2ccccc2)C(=O)N[C@H](Cc2ccccc2)C1=O (stereo in doubt) |  |  | inhibition [6]: inactive
11 | COC(=O)C(Cc1c[nH]c2ccccc12)NC(=O)[C@H](CCCCN)N1C(=O)CC[C@@H](NC(=O)OCc2ccccc2)C(=O)N[C@H](Cc2ccccc2)C1=O (stereo in doubt) | 69.2% |  | 
12 | COC(=O)[C@H](CC(C)C)NC(=O)C(Cc1c[nH]c2ccccc12)NC(=O)[C@@H]1CCC(=O)N[C@H](CCCCNC(=O)OCc2ccccc2)C(=O)N[C@@H](Cc2ccccc2)C(=O)N1 (stereo in doubt) |  |  | inhibition [6]: inactive
13 | CC(=O)NCSC[C@H]1NC(=O)[C@H](Cc2ccccc2)NC(=O)CN(C)C(=O)[C@@H](CC(C)C)NC(=O)C(Cc2c[nH]c3ccccc23)NC1=O (stereo in doubt) |  |  | inhibition [6]: inactive
14 | CC[C@@H](C)[C@H](NC(=O)C(Cc1c[nH]c2ccccc12)NC(=O)[C@H](CCCCN)N1C(=O)CC[C@@H](NC(=O)OCc2ccccc2)C(=O)N[C@H](Cc2ccccc2)C1=O)C(=O)NC (stereo in doubt) |  | 810 nM | 
15 | COC(=O)[C@@H](CCSC)NC(=O)[C@H](CC(C)C)NC(=O)C(Cc1c[nH]c2ccccc12)NC(=O)[C@H](CCCCN)N1C(=O)CC[C@@H](NC(=O)OCc2ccccc2)C(=O)N[C@H](Cc2ccccc2)C1=O (stereo in doubt) |  | 290 nM | 
16 | CC(C)C[C@H]1NC(=O)C(Cc2c[nH]c3ccccc23)NC(=O)[C@@H](CCCCN)N(C(=O)[C@@H](N)Cc2ccccc2)C1=O (stereo in doubt) |  |  | inhibition [6]: inactive
17 | COC(=O)C(CCSC)NC(=O)[C@H](CC(C)C)NC(=O)C(Cc1c[nH]c2ccccc12)NC(=O)[C@H](CCCCN)N1C(=O)CC[C@@H](NC(=O)OCc2ccccc2)C(=O)N[C@H](Cc2ccccc2)C1=O (stereo in doubt) |  | 450 nM | 

Row | SMILES | inhibition [1] | IC50 [2] | also measured
18 | COC(=O)[C@H](CC(C)C)NC(=O)C(Cc1c[nH]c2ccccc12)NC(=O)[C@H](CCCN)N1C(=O)CC[C@H](NC(=O)OCc2ccccc2)C(=O)N[C@@H](Cc2ccccc2)C1=O (stereo in doubt) | 42% |  | 
19 | CCC(Cc1c[nH]c2ccccc12)NC(=O)[C@H](CCCCN)N1C(=O)CC[C@@H](NC(=O)OC(C)(C)C)C(=O)N[C@H](Cc2ccccc2)C1=O (some centres not stated) | 41% |  | 
20 | CC(C)(C)CNC(=O)C(Cc1c[nH]c2ccccc12)NC(=O)[C@H](CCCCN)N1C(=O)CC[C@@H](NC(=O)OCc2ccccc2)C(=O)N[C@H](Cc2ccccc2)C1=O (stereo in doubt) |  | 1700 nM | 
21 | CC(C)(C)OC(=O)N[C@@H]1CCC(=O)N([C@@H](CCCCN)C(N)=O)C(=O)[C@@H](Cc2ccccc2)NC1=O |  |  | inhibition [6]: inactive
22 | CC(=O)NCSC[C@H]1NC(=O)[C@H](Cc2ccccc2)NC(=O)[C@@H]2CCCN2C(=O)[C@@H](CC(C)C)NC(=O)C(Cc2c[nH]c3ccccc23)NC1=O (stereo in doubt) | 38% |  | 
23 | COC(=O)[C@H](CCSC)NC(=O)[C@H](CC(C)C)NC(=O)C(Cc1c[nH]c2ccccc12)NC(=O)[C@H](CS)NC(=O)[C@H](Cc1ccccc1)NC(=O)[C@H](CS)NC(=O)OC(C)(C)C (stereo in doubt) | 22% |  | 
24 | CC(C)CCNC(=O)C(Cc1c[nH]c2ccccc12)NC(=O)[C@H](CCCCN)N1C(=O)CC[C@@H](NCc2c[nH]c3ccccc23)C(=O)N[C@H](Cc2ccccc2)C1=O (stereo in doubt) |  | 1900 nM | 
25 | CC(Cc1c[nH]c2ccccc12)NC(=O)[C@H](CCCCN)N1C(=O)CC[C@@H](NC(=O)OC(C)(C)C)C(=O)N[C@H](Cc2ccccc2)C1=O (some centres not stated) | 33% |  | 
26 | CC(C)CCNC(=O)C(Cc1c[nH]c2ccccc12)NC(=O)[C@H](CCCCN)N1C(=O)CC[C@@H](NC(=O)OC(C)(C)C)C(=O)N[C@H](Cc2ccccc2)C1=O (stereo in doubt) |  | 210 nM | IC50 [3]: 8500 nM; Ratio [4]: 40.4
27 | CNC(=O)[C@H](CC(C)C)NC(=O)C(Cc1c[nH]c2ccccc12)NC(=O)[C@H](CCCCN)N1C(=O)CC[C@@H](NC(=O)OCc2ccccc2)C(=O)N[C@H](Cc2ccccc2)C1=O (stereo in doubt) |  | 340 nM | 
28 | COC(=O)[C@H](CC(C)C)NC(=O)C(Cc1c[nH]c2ccccc12)NC(=O)[C@H](CCCCN)N1C(=O)CSC[C@@H](NC(=O)OCc2ccccc2)C(=O)N[C@H](Cc2ccccc2)C1=O (stereo in doubt) | 53% |  | 
29 | CC(C)C[C@H]1NC(=O)C(Cc2c[nH]c3ccccc23)NC(=O)[C@@H](CCCCN)N(C(=O)[C@H](Cc2ccccc2)NC(=O)OCc2ccccc2)C1=O (stereo in doubt) |  |  | inhibition [6]: inactive
30 | CC(C)CCNC(=O)C(Cc1c[nH]c2ccccc12)NC(=O)[C@H](CCCCN)N1C(=O)CC[C@@H](NC(=O)COc2ccccc2)C(=O)N[C@H](Cc2ccccc2)C1=O (stereo in doubt) |  | 430 nM | IC50 [3]: 8200 nM; Ratio [4]: 19.2
31 | CC(C)(C)OC(=O)N[C@@H]1CCC(=O)N([C@@H](CCCCN)C(=O)NCCc2c[nH]c3ccccc23)C(=O)[C@@H](Cc2ccccc2)NC1=O | 79% |  | 
32 | COC(=O)[C@H](CC(C)C)NC(=O)C(Cc1c[nH]c2ccccc12)NC(=O)[C@@H](CCCCN)N1C(=O)C[C@H](NC(=O)OCc2ccccc2)C(=O)N[C@H](Cc2ccccc2)C1=O (stereo in doubt) | 32% |  | 
33 | COC(=O)[C@H](CCCCN)N1C(=O)CC[C@@H](NC(=O)OC(C)(C)C)C(=O)N[C@H](Cc2ccccc2)C1=O |  |  | inhibition [6]: inactive
